# Data as given in ChEMBL document CHEMBL4665831, “Ultrapotent Inhibitor of Clostridioides difficile Growth, Which Suppresses Recurrence In Vivo” (J Med Chem, 2020).
# How the values were obtained:
# Escherichia coli = assay: Antimicrobial activity against Escherichia coli JW55031 harboring TolC mutant assessed as reduction in microbial growth after 48 hrs by CLSI based broth microdilution method; assay type: functional
# Summary of the method: (§1)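 CLSI broth microdilution: strains were grown aerobically overnight on tryptone soy agar at 37°C. A 0.5 McFarland suspension was diluted to ~5 × 10^5 CFU/mL in cation-adjusted Mueller-Hinton broth (E. coli) or tryptone soy broth (enterococci), and agents were serially diluted.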
# Clostridioides difficile [1] = assay: Antimicrobial activity against Clostridioides difficile ATCC BAA 1801 assessed as reduction in microbial growth after 48 hrs by broth microdilution method; assay type: functional
# Summary of the method: (§2)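 Broth microdilution: a 0.5 McFarland suspension was diluted in brain heart infusion supplemented (BHIS) broth to ~5 × 10^5 CFU/mL. Agents were serially diluted and plates incubated anaerobically at 37°C for 48 h.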
# Lactobacillus crispatus [2] = assay: Antibacterial activity against Lactobacillus crispatus HM-103 assessed as reduction in microbial growth after 48 hrs by broth microdilution method
# Summary of the method: (§3)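 Gut commensal MICs by broth microdilution: a 0.5 McFarland suspension was diluted to ~5 × 10^5 CFU/mL in BHIS broth (Bacteroides) or MRS broth (Lactobacillus). Agents were serially diluted and incubated 48 h at 37°C. MIC was read by visual inspection of growth.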
# Clostridioides difficile [3] = assay: Antimicrobial activity against Clostridioides difficile ATCC 43255 assessed as reduction in microbial growth after 48 hrs by broth microdilution method; assay type: functional; summary of the method: as §2
# Bacteroides fragilis [4] = assay: Antibacterial activity against Bacteroides fragilis HM-711 assessed as reduction in microbial growth after 48 hrs by broth microdilution method; assay type: organism-based; summary of the method: as §3
# Bacteroides fragilis [5] = assay: Antibacterial activity against Bacteroides fragilis HM-709 assessed as reduction in microbial growth after 48 hrs by broth microdilution method; assay type: organism-based; summary of the method: as §3
# Clostridioides difficile [6] = assay: Antimicrobial activity against Clostridioides difficile NR-13435 isolate 9 assessed as reduction in microbial growth after 48 hrs by broth microdilution method; assay type: functional; summary of the method: as §2
# Clostridioides difficile [7] = assay: Antimicrobial activity against Clostridioides difficile NR-32891 P13 assessed as reduction in microbial growth after 48 hrs by broth microdilution method; assay type: functional; summary of the method: as §2
# Phocaeicola dorei = assay: Antibacterial activity against Bacteroides dorei HM-719 assessed as reduction in microbial growth after 48 hrs by broth microdilution method; assay type: organism-based; summary of the method: as §3
# Clostridioides difficile [8] = assay: Antimicrobial activity against Clostridioides difficile NR-32895 P19 assessed as reduction in microbial growth after 48 hrs by broth microdilution method; assay type: functional; summary of the method: as §2
# Lactobacillus gasseri = assay: Antibacterial activity against Lactobacillus gasseri HM-400 assessed as reduction in microbial growth after 48 hrs by broth microdilution method; summary of the method: as §3
# Lactobacillus crispatus [9] = assay: Antibacterial activity against Lactobacillus crispatus HM-371 assessed as reduction in microbial growth after 48 hrs by broth microdilution method; summary of the method: as §3
# Clostridioides difficile [10] = assay: Antimicrobial activity against Clostridioides difficile NR-32904 P30 assessed as reduction in microbial growth after 48 hrs by broth microdilution method; assay type: functional; summary of the method: as §2
# Clostridioides difficile [11] = assay: Antimicrobial activity against Clostridioides difficile NR-13432 isolate 6 assessed as reduction in microbial growth after 48 hrs by broth microdilution method; assay type: functional; summary of the method: as §2
# Clostridioides difficile [12] = assay: Antimicrobial activity against Clostridioides difficile NR-32883 P2 assessed as reduction in microbial growth after 48 hrs by broth microdilution method; assay type: functional; summary of the method: as §2
# Enterococcus faecium = assay: Antimicrobial activity against vancomycin-resistant Enterococcus faecium ATCC 700221 assessed as reduction in microbial growth after 48 hrs by CLSI based broth microdilution method; assay type: functional; summary of the method: as §1
# Enterococcus faecalis = assay: Antimicrobial activity against vancomycin-resistant Enterococcus […] ATCC 51299 assessed as reduction in microbial growth after 48 hrs by CLSI based broth microdilution method; assay type: functional; summary of the method: as §1
# Clostridioides difficile [13] = assay: Antimicrobial activity against Clostridioides difficile ATCC 43255 assessed as drug resistance by measuring frequency of mutation at 15 times of MIC after 48 hrs; assay type: functional
# Clostridioides difficile [14] = assay: Antibacterial activity against Clostridioides difficile ATCC 43255 infected in CDI mouse model assessed as bacterial recurrence at 10 mg/kg, po for 5 days and measured on day 21 relative to control; assay type: functional; conditions: time 21 day
# Clostridioides difficile [15] = assay: Antibacterial activity against Clostridioides difficile ATCC 43255 infected in CDI mouse model assessed as survival rate at 10 mg/kg, po for 5 days relative to control; assay type: functional; conditions: ATCC 43255, po, 120 h, time 5 day
# Clostridioides difficile [16] = assay: Antimicrobial activity against Clostridioides difficile ATCC 43255 assessed as drug resistance by measuring frequency of mutation at 20 times of MIC after 48 hrs; assay type: functional
# [17] = target: Cyclin-dependent kinase 2 (Homo sapiens, UniProt P24941); assay: Inhibition of human CDK2 expressed in sf9 insect cells
molecule,measurement,setting,value
GENTAMICIN,MIC,Escherichia coli,0.52 µM
O=C(Nc1nnc(-c2ccccn2)o1)c1ccc(SC(F)(F)F)cc1,MIC,Clostridioides difficile [1],21.8 µM
O=C(Nc1nnc(-c2ccccc2F)o1)c1ccc(SC(F)(F)F)cc1,MIC,Clostridioides difficile [1],10.4 µM
COc1ccc(Cl)cc1-c1nnc(NC(=O)c2ccc(SC(F)(F)F)cc2)o1,MIC,Clostridioides difficile [1],4.7 µM
O=C(Nc1nnc(-c2cccc(F)c2)o1)c1ccc(SC(F)(F)F)cc1,MIC,Clostridioides difficile [1],0.08 µM
CCc1c(Cl)c(O)c(Cl)c(O)c1C(=O)O[C@H]1[C@H](O)[C@H](OC)[C@H](OC/C2=C\C=C\C[C@H](O)/C(C)=C/[C@H](CC)[C@@H](O[C@@H]3OC(C)(C)[C@@H](OC(=O)C(C)C)[C@H](O)[C@@H]3O)/C(C)=C/C(C)=C/C[C@@H]([C@@H](C)O)OC2=O)O[C@@H]1C [FIDAXOMICIN],MIC,Lactobacillus crispatus [2],> 60.5 µM
same,MIC,Clostridioides difficile [3],0.01 µM
same,MIC,Bacteroides fragilis [4],> 60.5 µM
same,MIC,Bacteroides fragilis [5],> 60.5 µM
same,MIC,Clostridioides difficile [6],0.06 µM
same,MIC,Clostridioides difficile [1],0.06 µM
same,MIC,Clostridioides difficile [7],0.01 µM
same,MIC,Phocaeicola dorei,> 60.5 µM
same,MIC,Clostridioides difficile [8],0.03 µM
same,MIC,Lactobacillus gasseri,> 60.5 µM
same,MIC,Lactobacillus crispatus [9],> 60.5 µM
same,MIC,Clostridioides difficile [10],0.01 µM
same,MIC,Clostridioides difficile [11],0.06 µM
same,MIC,Clostridioides difficile [12],0.03 µM
Cc1ncc([N+](=O)[O-])n1CCO [METRONIDAZOLE],MIC,Lactobacillus crispatus [2],> 373.9 µM
same,MIC,Clostridioides difficile [3],1.46 µM
same,MIC,Bacteroides fragilis [4],5.84 µM
same,MIC,Bacteroides fragilis [5],11.68 µM
same,MIC,Enterococcus faecium,> 374 µM
same,MIC,Clostridioides difficile [6],0.7 µM
same,MIC,Clostridioides difficile [1],1.46 µM
same,MIC,Clostridioides difficile [7],0.7 µM
same,MIC,Phocaeicola dorei,5.84 µM
same,MIC,Clostridioides difficile [8],1.46 µM
same,MIC,Lactobacillus gasseri,> 373.9 µM
same,MIC,Lactobacillus crispatus [9],> 373.9 µM
same,MIC,Clostridioides difficile [10],1.46 µM
same,MIC,Clostridioides difficile [11],1.46 µM
same,MIC,Enterococcus faecalis,> 374 µM
same,MIC,Clostridioides difficile [12],0.7 µM
O=C(Nc1nnc(-c2ccccc2Cl)o1)c1ccc(SC(F)(F)F)cc1,MIC,Clostridioides difficile [1],10 µM
O=C(Nc1nnc(-c2ccc(Cl)cc2)o1)c1ccc(SC(F)(F)F)cc1,MIC,Clostridioides difficile [1],5 µM
COc1cccc(-c2nnc(NC(=O)c3ccc(SC(F)(F)F)cc3)o2)c1,MIC,Clostridioides difficile [1],10.1 µM
O=C(Nc1nnc(-c2ccc(Cl)cc2Cl)o1)c1ccc(SC(F)(F)F)cc1,MIC,Clostridioides difficile [1],0.07 µM
CC(C)c1ccc(-c2nnc(NC(=O)c3ccc(SC(F)(F)F)cc3)o2)cc1,MIC,Clostridioides difficile [1],314 µM
O=C(Nc1nnc(-c2cccc(Cl)c2)o1)c1ccc(SC(F)(F)F)cc1,MIC,Clostridioides difficile [1],0.08 µM
CN[C@H](CC(C)C)C(=O)N[C@H]1C(=O)N[C@@H](CC(N)=O)C(=O)N[C@H]2C(=O)N[C@H]3C(=O)N[C@H](C(=O)N[C@H](C(=O)O)c4cc(O)cc(O)c4-c4cc3ccc4O)[C@H](O)c3ccc(c(Cl)c3)Oc3cc2cc(c3O[C@@H]2O[C@H](CO)[C@@H](O)[C@H](O)[C@H]2O[C@H]2C[C@](C)(N)[C@H](O)[C@H](C)O2)Oc2ccc(cc2Cl)[C@H]1O [VANCOMYCIN],MIC,Lactobacillus crispatus [2],1.4 µM
same,MIC,Clostridioides difficile [3],0.7 µM
same,MIC,Bacteroides fragilis [4],44.2 µM
same,MIC,Bacteroides fragilis [5],22.1 µM
same,MIC,Clostridioides difficile [6],0.7 µM
same,MIC,Clostridioides difficile [1],0.7 µM
same,MIC,Clostridioides difficile [7],0.4 µM
same,MIC,Phocaeicola dorei,44.2 µM
same,Activity,Clostridioides difficile [13],<1.1 10^-9No_unit
same,MIC,Clostridioides difficile [8],0.7 µM
same,MIC,Lactobacillus gasseri,<= 0.7 uM
same,MIC,Lactobacillus crispatus [9],1.4 µM
same,MIC,Clostridioides difficile [10],0.7 µM
same,MIC,Clostridioides difficile [11],0.2 µM
same,MIC,Enterococcus faecalis,> 44.2 µM
same,Activity,Clostridioides difficile [14],83.3%
same,MIC,Clostridioides difficile [12],0.4 µM
same,MIC,Escherichia coli,> 44.2 µM
same,survival at 10 mg/kg,Clostridioides difficile [15],100%
same,Activity,Clostridioides difficile [16],<1.1 10^-9No_unit
Cc1ccc(-c2nnc(NC(=O)c3ccc(SC(F)(F)F)cc3)o2)cc1,MIC,Clostridioides difficile [1],10.5 µM
O=C(Nc1nnc(-c2ccc(C(F)(F)F)cc2)o1)c1ccc(SC(F)(F)F)cc1,MIC,Clostridioides difficile [1],0.29 µM
O=C(Nc1nnc(-c2cccs2)o1)c1ccc(SC(F)(F)F)cc1,MIC,Clostridioides difficile [1],1.4 µM
O=C(Nc1nnc(-c2ccccc2)o1)c1ccc(SC(F)(F)F)cc1,MIC,Clostridioides difficile [1],5.5 µM
O=C(Nc1nnc(-c2cccc(C(F)(F)F)c2)o1)c1ccc(SC(F)(F)F)cc1,MIC,Clostridioides difficile [1],0.04 µM
CC(=O)NC[C@H]1CN(c2ccc(N3CCOCC3)c(F)c2)C(=O)O1 [LINEZOLID],MIC,Enterococcus faecium,3 µM
same,MIC,Enterococcus faecalis,3 µM
same,MIC,Escherichia coli,47.4 µM
O=C(Nc1nnc(-c2ccc(F)cc2)o1)c1ccc(SC(F)(F)F)cc1,MIC,Clostridioides difficile [1],10.4 µM
COc1ccc(-c2nnc(NC(=O)c3ccc(SC(F)(F)F)cc3)o2)cc1,MIC,Clostridioides difficile [1],10.1 µM
CN1CC[C@H](c2c(O)cc(O)c3c(=O)cc(-c4ccccc4)oc23)[C@H](O)C1,IC50,[17],2.4 µM
